Data set [1] relates to Mus musculus. The data set can be described thus: Antinociceptive activity in ip dosed Swiss mouse assessed as inhibition of acetic acid-induced writhing response administered 15 mins prior to acetic acid challenge measured for 20 mins relative to vehicle-treated control. Type of data set: functional, organism-based. Put shortly: (§1)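 Mice dosed i.p. with compound or vehicle 15 min before testing, or with indomethacin 3 mg/kg i.p. 30 min before. After 15 min habituation in an enclosure, 0.9% acetic acid given i.p. (1 ml/0.1 kg) and writhes counted for 20 min. Non-responders excluded; n = 4-6; mean ± SD.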
For orientation: An intraperitoneal irritant provokes the stretching counted in writhing tests.

In data set [2] the test system is BT-549. Kind of data set: Cytotoxicity against human BT549 cells after 48 hrs by neutral red assay relative to control. As to conditions: BT-549, 48 h. Type of data set: cell-based. An outline of the steps: (§2)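 Cells grown in RPMI-1640 with 10% bovine calf serum and amikacin at 37°C, 5% CO₂. Seeded 25,000 cells/well, grown 24 h, then exposed to compounds diluted in serum-free medium for 48 h. Viability by Neutral Red uptake, % decrease versus vehicle control. IC50 from dose curves, triplicate means. Doxorubicin positive control.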

Data set [3] has as its system SK-OV-3. Kind of data set: Cytotoxicity against human SKOV3 cells after 48 hrs by neutral red assay relative to control. The format is cell-based. As to conditions: SK-OV-3, 48 h. Put shortly: as §2
The nature of data set [4]: Cytotoxicity against pig LLC-PK11 cells up to 25 ug/ml after 48 hrs by neutral red assay relative to control. The format is cell-based, Sus scrofa. As to conditions: llc-pk11, 48 h. An outline of the steps:
(§3)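 Cells grown in RPMI-1640 with 10% bovine calf serum and amikacin at 37 °C, 5% CO2. Seeded at 25,000 cells/well and grown 24 h, then exposed 48 h to samples diluted in serum-free medium. Viability by Neutral Red; % decrease vs vehicle; IC50 from dose curves. Triplicate runs, mean reported; doxorubicin as positive control.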

Data set [5] can be described thus: Antiinflammatory activity in human SW1353 cells assessed as inhibition of PMA-induced NF-kappaB activity incubated for 30 mins prior to PMA challenge measured after 8 hrs by luciferase reporter gene assay. Type of data set: cell-based. Put shortly: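 SW1353 cells in DMEM/F12 with 10% FBS, electroporated with NF-κB luciferase plasmid (160 V, one 70-ms pulse), plated at 1.25 × 10⁵ cells/well. After 24 h, graded compound concentrations added 30 min before PMA 70 ng/mL, then 8 h incubation. Luciferase read-out, % inhibition versus vehicle, IC50 from dose curves. Sp-1 reporter served as nonspecific control.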
A general note: In a reporter assay the amount or activity of a reporter protein is the signal.

In data set [6] the test system is SK-MEL. Kind of data set: Cytotoxicity against human SK-MEL cells up to 25 ug/ml after 48 hrs by neutral red assay relative to control. Type of data set: cell-based. An outline of the steps: as §3
For data set [7], the system named is Rattus norvegicus. Kind of data set: Antiinflammatory activity in albino rat assessed as inhibition of carrageenan-induced paw edema at 30 mg/kg, ip administered 1 hr prior to carrageenan challenge measured 2 hrs after induction of inflammation relative to control. Type of data set: functional. An outline of the steps:
(§4)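 Adult albino rats of both sexes, 120–150 g, groups of five, pre-hydrated with 3 ml water orally. Compounds suspended in distilled water with few drops Tween 80, given ip 1 h before subplantar s.c. 1% carrageenan into right hind paw. Paw thickness measured by dial calipers, left paw as control. % inhibition = (1 – Lt/Lc) × 100 versus saline/Tween 80 group.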

Data set [8] deals with KB. The data set can be described thus: Cytotoxicity against human KB cells after 48 hrs by neutral red assay relative to control. The format is cell-based. An outline of the steps:
as §2

Data set [9] concerns Rattus norvegicus. The data set can be described thus: Antiinflammatory activity in albino rat assessed as inhibition of carrageenan-induced paw edema at 30 mg/kg, ip administered 1 hr prior to carrageenan challenge measured 4 hrs after induction of inflammation relative to control. The format is functional. Put shortly:
as §4

The test system of data set [10] is Rattus norvegicus. The data set can be described thus: Antiinflammatory activity in albino rat assessed as inhibition of carrageenan-induced paw edema at 30 mg/kg, ip administered 1 hr prior to carrageenan challenge measured 3 hrs after induction of inflammation relative to control. The format is functional. An outline of the steps:
as §4
On the technique in general: Carrageenan injected into the paw causes an acute inflammation.

In data set [11] the test system is Rattus norvegicus. Kind of data set: Antiinflammatory activity in albino rat assessed as inhibition of carrageenan-induced paw edema at 30 mg/kg, ip administered 1 hr prior to carrageenan challenge measured 1 hr after induction of inflammation relative to control. Type of data set: functional. Put shortly:
as §4

The test system of data set [12] is Vero. Kind of data set: Cytotoxicity against African green monkey Vero cells up to 25 ug/ml after 48 hrs by neutral red assay relative to control. As to conditions: chlorocebus sabaeus. The format is cell-based. An outline of the steps: as §3
Data set [13] relates to Mus musculus. Kind of data set: Antinociceptive activity in ip dosed Swiss mouse assessed as inhibition of acetic acid-induced writhing response at 3 mg/kg, ip administered 30 mins prior to acetic acid challenge measured for 20 mins relative to vehicle-treated control. The format is functional, organism-based. Put shortly: as §1
The test system of data set [14] is KB. The data set can be described thus: Cytotoxicity against human KB cells up to 25 ug/ml after 48 hrs by neutral red assay relative to control. Type of data set: cell-based. Put shortly:
as §3

Data set [15] deals with Vero. Kind of data set: Cytotoxicity against African green monkey Vero cells after 48 hrs by neutral red assay relative to control. The format is cell-based. As to conditions: chlorocebus sabaeus. Put shortly: as §2
Data set [16] has as its system SK-MEL. The data set can be described thus: Cytotoxicity against human SK-MEL cells after 48 hrs by neutral red assay relative to control. Type of data set: cell-based. An outline of the steps:
as §2

The subject of data set [17] is BT-549. The data set can be described thus: Cytotoxicity against human BT549 cells up to 25 ug/ml after 48 hrs by neutral red assay relative to control. As to conditions: bt-549, 48 h. The format is cell-based. An outline of the steps: as §3
Data set [18] concerns SK-OV-3. Kind of data set: Cytotoxicity against human SKOV3 cells up to 25 ug/ml after 48 hrs by neutral red assay relative to control. Type of data set: cell-based. As to conditions: sk-ov-3, 48 h. Put shortly: as §3

One may read the IC50 as the concentration that gives 50% inhibition. One may read the inhibition in vivo as the drop in the measured response relative to a control, in per cent.

Calls of active or inactive are those of the source. The calls are words filed in the database; no cut-off is given here.

For `O=c1sc2ccccc2n1CCCCCCN1CCN(CCCCCCn2c(=O)sc3ccccc32)CC1`, the inhibition entry in data set [1] was “Dose-dependent effect”. Besides, the 50% inhibitory concentration (IC50) in data set [2] was determined as 24.3 µM; in [3], 24.3 µM; in [5], 0.41 µM; in [8] it was 20.8 µM. In addition, the Activity result in data set [4], in data set [6] and in data set [12] was “Non-toxic” in each case. Moreover, the inhibition in vivo at 30 mg/kg was 37.5% in [7], 36.9% in data set [9], 39.3% in [10] and 32.2% in data set [11].

Take `COc1ccc2c(c1)c(CC(=O)O)c(C)n2C(=O)c1ccc(Cl)cc1`: the inhibition result in [13] was “Active”.

Regarding `O=C(c1ccccc1)c1ccc2n1CCC2C(=O)O` (stereo not given) [KETOROLAC], the inhibition in vivo at 30 mg/kg came out at 74.2% in data set [7], 79.3% in data set [9], 75.4% in data set [10] and 70.5% in data set [11].

As for `O=c1sc2ccccc2n1CCCCCCN1CCN(CCCCCn2c(=O)sc3ccccc32)CC1`, the IC50 in data set [2] came to 19.6 µM; in data set [3], 25 µM; in data set [5], 1.06 µM; in data set [15] it was 25 µM. In addition, the Activity entry in data set [4], in data set [14] and in data set [6] was “Non-toxic” each time. The inhibition in vivo at 30 mg/kg came to 41.1% in [7], 34.9% in data set [9], 34.7% in [10] and 33.9% in data set [11].

Regarding `c1ccc2sc(SCCCCN3CCN(CCCCSc4nc5ccccc5s4)CC3)nc2c1`, in data set [1], the inhibition entry is “Dose-dependent effect”. For the same compound, the IC50 was 17.5 µM in data set [16], 0.34 µM in data set [5] and 25 µM in data set [8]. Further, the Activity result in [4], in data set [17], in [12] and in data set [18] was “Non-toxic” throughout. In addition, the inhibition in vivo at 30 mg/kg is 64.3% in data set [7], 47.1% in data set [9], 63.4% in data set [10] and 59.9% in [11].

For the origin of these results see ChEMBL document CHEMBL3596194, “Design, synthesis and biological evaluation of bivalent benzoxazolone and benzothiazolone ligands as potential anti-inflammatory/analgesic agents” (Bioorg Med Chem, 2015).
